# What was measured:
# KM12 = assay: Growth inhibition of human KM12 cells assessed as cell growth at 10 uM after 48 hrs by sulforhodamine B assay; type: functional; conditions: KM12, 48 h, read-out: Activity
# In short: (§1)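 NCI-60 single-dose screen at 10 µM: cells in RPMI 1640 with 5% FBS, preincubated 24 h, then exposed 48 h at 37 °C. TCA fixation (16% final for suspension cells), SRB staining, absorbance 515 nm. Percent growth relative to time-zero and untreated control plates; negative values indicate cell kill.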
# MDA-MB-231 = assay: Antiproliferative activity against human MDA-MB-231 cells by MTT assay; type: functional, cell-based
# In short: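 Cells plated at 8 × 10^3/well (MDA-MB-231) or 10^4/well (MCF7) in 96-well plates. Compounds fed in media with 5% FBS (MDA-MB-231) or 1% FBS (MCF7). MTT read-out of viable cells.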
# NCI-H522 = assay: Growth inhibition of human NCI-H522 cells assessed as cell growth at 10 uM after 48 hrs by sulforhodamine B assay; type: functional; conditions: NCI-H522, 48 h, read-out: Activity
# In short: (§2)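 Single-dose NCI-60 screen: adherent cells in RPMI 1640 with 5% FBS were exposed to 10 µM for 48 h at 37 °C after a 24 h preincubation. They were fixed in situ with cold TCA (10% final), stained with 0.4% SRB in 1% acetic acid, solubilized in 10 mM Tris base, and read at 515 nm. Percent growth was taken relative to time-zero and control plates.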
# PC-3 = assay: Growth inhibition of human PC3 cells assessed as cell growth at 10 uM after 48 hrs by sulforhodamine B assay; type: functional; conditions: PC-3, 48 h, read-out: Activity; in short: as §2
# OVCAR-4 = assay: Growth inhibition of human OVCAR4 cells assessed as cell growth at 10 uM after 48 hrs by sulforhodamine B assay; type: functional; conditions: OVCAR-4, 48 h, read-out: Activity; in short: as §2
# HCT-15 = assay: Growth inhibition of human HCT15 cells after 48 hrs by sulforhodamine B assay; type: functional; conditions: HCT-15, 48 h
# In short: (§3)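 NCI-60 screen: cells in RPMI 1640 with 5% FBS and 2 mM glutamine, 5000–40,000 cells/well, preincubated 24 h. Five concentrations (10-fold dilutions; 100 to 0.001 µM) applied for 48 h at 37 °C. TCA fixation, SRB stain, absorbance at 515 nm. Time-zero plates included; GI50 where 100×(T−T0)/(C−T0)=50.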
# MDA-MB-435 = assay: Growth inhibition of human MDA-MB-435 cells after 48 hrs by sulforhodamine B assay; type: functional; conditions: MDA-MB-435, 48 h
# In short: (§4)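 NCI-60 panel cells grown in RPMI 1640 with 5% FBS and 2 mM L-glutamine, seeded at 5000–40,000 cells/well and preincubated 24 h. Five 10-fold dilutions (0.001–100 µM) from DMSO stocks were added for 48 h at 37 °C. Adherent cells were fixed with cold TCA (10% final) for 60 min at 4 °C, stained with 0.4% SRB, and read at 515 nm. GI50 was set where 100×(T−T0)/(C−T0)=50.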
# A498 = assay: Growth inhibition of human A498 cells assessed as cell growth at 10 uM after 48 hrs by sulforhodamine B assay; type: functional; conditions: A498, 48 h, read-out: Activity; in short: as §1
# SK-OV-3 [1] = assay: Growth inhibition of human SKOV3 cells assessed as cell growth at 10 uM after 48 hrs by sulforhodamine B assay; type: functional; conditions: SK-OV-3, 48 h, read-out: Activity
# In short: (§5)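 Single-dose NCI-60 test at 10 µM. Cells were grown in RPMI 1640 with 5% FBS and 2 mM L-glutamine, preincubated 24 h, with T0 plates TCA-fixed. Exposure was 48 h at 37 °C, 5% CO2. Cells were fixed with cold TCA (final 10%, 4 °C, 60 min), stained with SRB and read at 515 nm. Percent growth was taken relative to T0 and untreated control; negative values denote cell kill.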
# SK-MEL-2 = assay: Growth inhibition of human SK-MEL-2 cells assessed as cell growth at 10 uM after 48 hrs by sulforhodamine B assay; type: functional; conditions: SK-MEL-2, 48 h, read-out: Activity; in short: as §2
# UACC-257 [2] = assay: Growth inhibition of human UACC257 cells after 48 hrs by sulforhodamine B assay; type: functional; conditions: UACC-257, 48 h
# In short: (§6)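 NCI-60 five-dose screen. Cells were grown in RPMI 1640 with 5% FBS and 2 mM L-glutamine, plated at 5000–40,000 cells/well and incubated 24 h before dosing, with T0 plates TCA-fixed. DMSO stocks were diluted to doses of […] and exposed 48 h at 37 °C, 5% CO2. Cells were fixed with cold TCA (final 10%, 60 min, 4 °C), stained with 0.4% SRB in 1% acetic acid for 10 min, solubilized in 10 mM trizma base and read at 515 nm. GI50 is where 100×(T−T0)/(C−T0)=50.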
# [3] = Growth inhibition of human EKVX cells assessed as cell growth at 10 uM after 48 hrs by sulforhodamine B assay; type: functional; conditions: read-out: Activity; in short: as §1
# ACHN = assay: Growth inhibition of human ACHN cells after 48 hrs by sulforhodamine B assay; type: functional; in short: as §3
# SK-OV-3 [4] = assay: Growth inhibition of human SKOV3 cells after 48 hrs by sulforhodamine B assay; type: functional; conditions: SK-OV-3, 48 h; in short: as §6
# UO-31 = assay: Growth inhibition of human UO31 cells assessed as cell growth at 10 uM after 48 hrs by sulforhodamine B assay; type: functional; conditions: UO-31, 48 h, read-out: Activity; in short: as §5
# RPMI-8226 = assay: Growth inhibition of human RPMI8226 cells assessed as cell growth at 10 uM after 48 hrs by sulforhodamine B assay; type: functional; conditions: RPMI-8226, 48 h, read-out: Activity
# In short: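 Single 10 µM dose applied to suspension cells in RPMI 1640 with 5% FBS and 2 mM L-glutamine for 48 h at 37 °C. Settled cells were fixed with 80% TCA (16% final), stained with SRB, and read at 515 nm. Percent growth was calculated against time-zero and untreated control optical densities.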
# Malme-3M = assay: Growth inhibition of human MALME-3M cells after 48 hrs by sulforhodamine B assay; type: functional; in short: as §4
# HL-60(TB) = assay: Growth inhibition of human HL-60(TB) cells after 48 hrs by sulforhodamine B assay; type: functional; conditions: HL-60, 48 h
# In short: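 HL-60(TB) cells (suspension) grown in RPMI 1640 with 5% FBS and 2 mM L-glutamine. They were plated and preincubated for 24 h, with T0 plates fixed at that point. Drug was given at five 10-fold dilutions for 48 h at 37 °C. Settled cells were fixed with TCA (16% final), stained with 0.4% SRB in 1% acetic acid and read at 515 nm. GI50 was taken where 100×(T−T0)/(C−T0)=50.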
# UACC-257 [5] = assay: Growth inhibition of human UACC257 cells assessed as cell growth at 10 uM after 48 hrs by sulforhodamine B assay; type: functional; conditions: UACC-257, 48 h, read-out: Activity; in short: as §5
# M14 = assay: Growth inhibition of human M14 cells assessed as cell growth at 10 uM after 48 hrs by sulforhodamine B assay; type: functional; conditions: M14, 48 h, read-out: Activity; in short: as §1
# A549 = assay: Growth inhibition of human A549/ATCC cells after 48 hrs by sulforhodamine B assay; type: functional; conditions: A549, 48 h; in short: as §3
compound,measurement,setting,value
CC(C)=CCC/C(C)=C/CC/C(C)=C/CC[C@]1(C)CCc2c3c(cc(C)c2O1)OCN(CCCO)C3,growth at 10 µM,KM12,-77.4%
same,IC50,MDA-MB-231,> 10 µM
same,growth at 10 µM,NCI-H522,-72.9%
same,growth at 10 µM,PC-3,50.8%
same,growth at 10 µM,OVCAR-4,-46.5%
same,GI50,HCT-15,1.97 µM
same,GI50,MDA-MB-435,1.65 µM
same,growth at 10 µM,A498,106%
same,growth at 10 µM,SK-OV-3 [1],88.3%
same,growth at 10 µM,SK-MEL-2,107%
same,GI50,UACC-257 [2],1.79 µM
same,growth at 10 µM,[3],82.7%
same,GI50,ACHN,1.75 µM
same,GI50,SK-OV-3 [4],1.98 µM
same,growth at 10 µM,UO-31,59.4%
same,growth at 10 µM,RPMI-8226,2.29%
same,GI50,Malme-3M,2.1 µM
same,GI50,HL-60(TB),2.19 µM
same,growth at 10 µM,UACC-257 [5],64.2%
same,growth at 10 µM,M14,15.1%
same,GI50,A549,1.89 µM
CC(C)=CCC/C(C)=C/CC/C(C)=C/CC[C@]1(C)CCc2c3c(c(C)c(C)c2O1)OCN(CCCCCO)C3,growth at 10 µM,KM12,29.3%
same,IC50,MDA-MB-231,> 50 µM
same,growth at 10 µM,NCI-H522,84.8%
same,growth at 10 µM,PC-3,71.8%
same,growth at 10 µM,OVCAR-4,93.1%
same,GI50,HCT-15,6.24 µM
same,GI50,MDA-MB-435,5.8 µM
same,growth at 10 µM,A498,97.4%
same,growth at 10 µM,SK-OV-3 [1],101%
same,growth at 10 µM,SK-MEL-2,107%
same,GI50,UACC-257 [2],6.97 µM
same,growth at 10 µM,[3],90.6%
same,GI50,ACHN,5.74 µM
same,GI50,SK-OV-3 [4],6.85 µM
same,growth at 10 µM,UO-31,64.6%
same,growth at 10 µM,RPMI-8226,1.02%
same,GI50,Malme-3M,6.9 µM
same,GI50,HL-60(TB),6.26 µM
same,growth at 10 µM,UACC-257 [5],110%
same,growth at 10 µM,M14,107%
same,GI50,A549,6.19 µM

# — ChEMBL document CHEMBL2380254, “Optimization of tocotrienols as antiproliferative and antimigratory leads” (Eur J Med Chem, 2013)
